Experimental data as given in ChEMBL document CHEMBL3621051, “Design and synthesis of 4-benzyl-1-(2H)-phthalazinone derivatives as novel androgen receptor antagonists” (Eur J Med Chem, 2015).
Calls of active or inactive are those of the source. No cut-off for these calls is given here.

Columns and labels:
[1] = molecular target: T1, Androgen receptor (Homo sapiens) (UniProt P10275); assay: Agonist activity at wild type AR expressed in […] SC cells assessed as effect on cell proliferation by WST-8 assay; format: cell-based
T1 sequence (whole entry): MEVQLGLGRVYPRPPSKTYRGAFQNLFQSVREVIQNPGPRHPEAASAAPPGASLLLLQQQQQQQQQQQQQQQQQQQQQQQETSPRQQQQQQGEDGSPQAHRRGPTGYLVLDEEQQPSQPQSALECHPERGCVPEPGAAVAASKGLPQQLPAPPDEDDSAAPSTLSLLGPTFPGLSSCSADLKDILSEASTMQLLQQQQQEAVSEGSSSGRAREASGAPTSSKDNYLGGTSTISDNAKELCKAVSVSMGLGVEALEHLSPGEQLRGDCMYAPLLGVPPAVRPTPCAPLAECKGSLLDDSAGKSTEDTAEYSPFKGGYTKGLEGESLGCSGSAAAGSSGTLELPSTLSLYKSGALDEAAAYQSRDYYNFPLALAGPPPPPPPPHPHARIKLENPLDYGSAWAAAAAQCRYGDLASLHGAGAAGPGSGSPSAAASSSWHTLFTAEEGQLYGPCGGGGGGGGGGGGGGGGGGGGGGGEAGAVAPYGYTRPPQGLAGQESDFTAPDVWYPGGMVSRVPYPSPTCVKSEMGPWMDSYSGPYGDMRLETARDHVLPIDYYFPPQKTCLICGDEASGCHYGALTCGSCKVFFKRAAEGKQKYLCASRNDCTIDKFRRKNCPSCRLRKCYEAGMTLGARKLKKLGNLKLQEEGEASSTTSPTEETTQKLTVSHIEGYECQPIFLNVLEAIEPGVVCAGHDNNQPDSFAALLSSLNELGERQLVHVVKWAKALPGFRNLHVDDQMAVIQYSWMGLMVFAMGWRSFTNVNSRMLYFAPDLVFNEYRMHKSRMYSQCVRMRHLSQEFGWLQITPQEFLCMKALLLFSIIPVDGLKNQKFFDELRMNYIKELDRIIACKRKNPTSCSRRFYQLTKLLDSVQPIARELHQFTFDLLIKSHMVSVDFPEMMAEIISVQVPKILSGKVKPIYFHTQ

PC-3 = assay: Cytotoxicity against androgen-independent human PC3 cells assessed as inhibition of cell proliferation after 3 days by WST-8 assay; format: functional, cell-based
Androgen receptor = molecular target: T2, Androgen receptor (Homo sapiens, UniProt P10275); assay: Displacement of [3H]-DHT from human GST fused AR-LBD (627 to 919 amino acids) transfected in Escherichia coli HB 101 after 15 hrs by liquid scintillation counting assay
T2 sequence (P10275 whole entry): T1 sequence (whole entry)
Procedure, shortened: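 Crude sonicated lysate in TEGDM was diluted to 0.3-0.5 mg/mL protein. Incubation was in the dark at 4°C for 15 h with 4 nM [3H]-DHT and 1 µM triamcinolone acetonide (final). Free ligand was removed with dextran/γ-globulin-coated charcoal, and the supernatant counted by liquid scintillation; ≥duplicate.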

Compound | Activity [1] | inhibition (PC-3) | IC50 (Androgen receptor)
O=C(O)c1ccccc1Cc1n[nH]c(=O)c2ccccc12 | inactive | – | –
CS(=O)(=O)Nc1ccccc1Cc1n[nH]c(=O)c2ccccc12 | inactive | – | –
Nc1ccccc1Cc1n[nH]c(=O)c2ccccc12 | inactive | inactive | 45.2 µM
CNc1ccccc1Cc1n[nH]c(=O)c2ccccc12 | inactive | – | –
CC(C)(O)C(=O)Nc1ccc([N+](=O)[O-])c(C(F)(F)F)c1 | inactive | – | –
O=c1[nH]nc(Cc2ccccc2F)c2ccccc12 | inactive | – | –
CC(=O)Nc1ccc(Cc2n[nH]c(=O)c3ccccc23)cc1 | inactive | – | –
CC(=O)Nc1ccccc1Cc1n[nH]c(=O)c2ccccc12 | inactive | – | –
Cc1ccccc1Cc1n[nH]c(=O)c2ccccc12 | inactive | – | –
O=c1[nH]nc(Cc2c(Cl)cccc2Cl)c2ccccc12 | inactive | inactive | 10.9 µM
Nc1ccc(Cc2n[nH]c(=O)c3ccccc23)cc1 | inactive | – | –
COc1ccccc1Cc1n[nH]c(=O)c2ccccc12 | inactive | – | –
CCNc1ccc(Cc2n[nH]c(=O)c3ccccc23)cc1 | inactive | – | –
CN(C)c1ccc(Cc2n[nH]c(=O)c3ccccc23)cc1 | inactive | – | –
CS(=O)(=O)Nc1ccc(Cc2n[nH]c(=O)c3ccccc23)cc1 | inactive | – | –
O=C(Nc1ccc(Cc2n[nH]c(=O)c3ccccc23)cc1)C(F)(F)F | inactive | – | –
O=c1[nH]nc(Cc2ccccc2C(F)(F)F)c2ccccc12 | inactive | – | –
O=C(Nc1ccccc1Cc1n[nH]c(=O)c2ccccc12)C(F)(F)F | inactive | – | –
O=[N+]([O-])c1ccc(Cc2nnc(O)c3ccccc23)cc1 | inactive | – | –
O=c1[nH]nc(Cc2c(Cl)ccc(Cl)c2Cl)c2ccccc12 | inactive | inactive | 56.7 µM
CNc1ccc(Cc2n[nH]c(=O)c3ccccc23)cc1 | inactive | – | –
O=c1[nH]nc(Cc2ccccc2[N+](=O)[O-])c2ccccc12 | inactive | inactive | > 100 µM
CCNc1ccccc1Cc1n[nH]c(=O)c2ccccc12 | inactive | – | –
CCN(CC)c1ccc(Cc2n[nH]c(=O)c3ccccc23)cc1 | inactive | – | –
CCN(CC)c1ccccc1Cc1n[nH]c(=O)c2ccccc12 | inactive | – | –
O=c1[nH]nc(Cc2c(F)cccc2F)c2ccccc12 | inactive | – | –
O=c1[nH]nc(Cc2ccccc2)c2ccccc12 | inactive | – | –
CN(C)c1ccccc1Cc1n[nH]c(=O)c2ccccc12 | inactive | – | –
Oc1nnc(Cc2ccccc2Cl)c2ccccc12 | inactive | inactive | 85.4 µM
Cc1cccc(C)c1Cc1n[nH]c(=O)c2ccccc12 | inactive | inactive | 84.3 µM
